Test results: ChEMBL document CHEMBL1629704, “Inhibition of dengue virus by an ester prodrug of an adenosine analog” (Antimicrob Agents Chemother, 2010)

Experiments:
dengue virus type 2 [1] = assay: Antiviral activity against Dengue virus 2 NGC infected in human A549 cells by CFI assay; format: functional, organism-based
How it was run: (§1)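 CFI assay: A549 cells seeded 2 × 10^4/well, infected next day (MOI 0.3 for DENV-2) with compound-virus mixture for 1 h, then refed with compound-containing medium. On day 2 cells were methanol-fixed at 4°C and intracellular E protein detected by ELISA (4G2 primary, HRP anti-mouse secondary). EC50 is the average of two independent experiments.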

dengue virus type 1 = assay: Antiviral activity against Dengue virus 1 MY10245 infected in human A549 cells by CFI assay; format: functional, organism-based; how it was run: as §1
dengue virus type 2 [2] = assay: Antiviral activity against Dengue virus 2 MY10340 infected in human A549 cells by CFI assay; format: functional, organism-based; how it was run: as §1
dengue virus type 3 = assay: Antiviral activity against Dengue virus 3 MY22366 infected in human A549 cells by CFI assay; format: functional, organism-based; how it was run: as §1
dengue virus type 4 = assay: Antiviral activity against Dengue virus 4 MY22713 infected in human A549 cells by CFI assay; format: functional, organism-based; how it was run: as §1
dengue virus type 2 [3] = assay: Antiviral activity against Dengue virus 2 NGC infected in human PBMC cells by plaque assay; format: functional, organism-based
dengue virus type 2 [4] = assay: Antiviral activity against Dengue virus 2 TSV01 infected in AG129 mouse assessed as reduced viremia by 25 mg/kg, po BID for 3 days measured on day 4 by plaque assay; format: functional
How it was run: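 AG129 mice (lacking IFN-α/β and IFN-γ receptors) were inoculated i.p. with 2 × 10^6 PFU DENV-2 in 0.4 ml. Immediately afterwards, 0.2 ml compound in ethanol-PEG-D5W (10:30:60) was given by oral gavage twice daily for 3 days. Day-4 blood viremia was measured by plaque assay; 6 or 8 mice per group.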

SMILES: C#C[C@@]1(O)[C@H](O)[C@@H](CO)O[C@H]1n1ccc2c(N)ncnc21
- EC50 (dengue virus type 2 [1]): 1640 nM
- EC50 (dengue virus type 1): 2610 nM
- EC50 (dengue virus type 2 [2]): 1120 nM
- EC50 (dengue virus type 3): 460 nM
- EC50 (dengue virus type 4): 700 nM
- EC50 (dengue virus type 2 [3]): 580 nM
- fold change (FC) (dengue virus type 2 [4]): 10
